Results published in PubChem BioAssay AID623885 (Vanderbilt Specialized Chemistry Center, 2012).
“And” between values parts separate entries of the source, which are not always exact repeats. Equal entries are not always repeated. The source made the active and inactive calls.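 The calls were made as follows: active = mean half-maximal effective concentration under 30 µM; inactive = the rest.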

These compounds were tested against Metabotropic glutamate receptor 3 (Rattus norvegicus) (UniProt P31422) (assay: inhibition of glutamate response at mGlu3 – thallium flux, HEK/GIRK cells, rat, dose response (AID 623885)). Details: HEK293 GIRK rat mGlu3, thallium flux fluorescence.
Chain of Metabotropic glutamate receptor 3 (Rattus norvegicus) (P31422 whole entry, looked up): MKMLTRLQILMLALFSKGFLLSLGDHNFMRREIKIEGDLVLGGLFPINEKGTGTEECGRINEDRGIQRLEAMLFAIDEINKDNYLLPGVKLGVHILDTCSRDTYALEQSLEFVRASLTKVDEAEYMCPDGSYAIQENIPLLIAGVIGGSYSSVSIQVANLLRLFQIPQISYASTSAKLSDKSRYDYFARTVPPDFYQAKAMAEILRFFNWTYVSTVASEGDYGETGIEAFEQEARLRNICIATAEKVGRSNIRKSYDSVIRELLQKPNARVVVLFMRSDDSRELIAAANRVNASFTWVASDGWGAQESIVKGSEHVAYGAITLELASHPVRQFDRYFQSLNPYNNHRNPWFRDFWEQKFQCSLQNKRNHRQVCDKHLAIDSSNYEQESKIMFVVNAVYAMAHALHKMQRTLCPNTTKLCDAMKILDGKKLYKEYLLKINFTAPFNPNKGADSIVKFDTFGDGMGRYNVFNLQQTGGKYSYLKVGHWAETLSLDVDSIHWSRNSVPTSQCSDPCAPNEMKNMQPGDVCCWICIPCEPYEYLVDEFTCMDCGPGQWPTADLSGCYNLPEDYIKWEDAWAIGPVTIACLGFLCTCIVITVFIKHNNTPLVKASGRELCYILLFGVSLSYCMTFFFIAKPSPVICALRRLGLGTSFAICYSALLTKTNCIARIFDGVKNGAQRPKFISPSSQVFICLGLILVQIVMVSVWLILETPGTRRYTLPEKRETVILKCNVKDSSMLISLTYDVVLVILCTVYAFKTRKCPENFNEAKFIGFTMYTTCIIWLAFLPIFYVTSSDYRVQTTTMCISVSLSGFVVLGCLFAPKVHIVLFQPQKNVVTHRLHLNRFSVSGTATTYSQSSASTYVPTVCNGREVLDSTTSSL
Outline: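 System: HEK cells stably co-expressing GIRK channels, M4 muscarinic receptor, rat mGlu3 / Medium: HEPES-buffered HBSS / Incubation: dye loading 1 h room temperature, compounds ~2.5 min / Measured by: thallium influx through GIRK, FluoZin-2 AM fluorescence / Probe or stimulus: thallium buffer ± agonist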

Row | Compound | IC50
1 | COc1ccc(C#Cc2ccc(C(=O)N3CCCC(CO)C3)cc2)cc1 (configuration not stated) | 2460 nM
2 | COc1ccc(C#Cc2ccc(C(=O)N3CCC[C@H](CO)C3)cc2)cc1 | 3460 nM

Same assay, conditions: HEK293 GIRK rat mGlu3, thallium flux fluorescence; at 30 µM (top of the series)

Row | Compound | percent of glutamate max response
3 | COc1ccc(C#Cc2ccc(C(=O)NC(C)C)cc2)cc1 | inactive
4 | CCC(N)(C#Cc1ccc(C(=O)N2CCC(O)CC2)cc1)CC | inactive
5 | COc1ccc(C#Cc2ccc(C(=O)NCCO)cc2)cc1 | inactive
6 | CC(C)(C)NC(=O)CN1CCc2cc(C#Cc3ccccc3)ccc2C1=O | 51.4
7 | COc1ccc(C#Cc2ccc(C(=O)N3C[C@H]4C[C@@H]3CN4C(=O)OC(C)(C)C)cc2)cc1 | inactive
8 | O=C(CN1CCc2cc(C#Cc3ccccc3)ccc2C1=O)N1CCC2CCCCC2C1 (configuration not stated) | 26.5 and 64.7
9 | Cc1ccccc1C#Cc1ccc(C(=O)N2CCC(O)CC2)cc1 | 10.8
10 | O=C(CN1CCc2cc(C#Cc3ccccc3)ccc2C1=O)NCCN1CCCCC1 | 3.68
11 | CCCC(O)C#Cc1ccc(C(=O)N2CCC(O)CC2)cc1 (configuration not stated) | inactive
12 | COc1ccc(C#Cc2ccc(C(=O)NCCC(C)(C)C)cc2)cc1 | inactive
13 | COCC(C)NC(=O)c1ccc(C#Cc2ccc(OC)cc2)cc1 (configuration not stated) | inactive
14 | O=C(c1ccc(C#CCC2CCCC2)cc1)N1CCC(O)CC1 | 34
15 | COc1ccc(C#Cc2ccc(C(=O)NCCC(C)(C)O)cc2)cc1 | 114
16 | COc1ccc(C#Cc2ccc(C(=O)NC3CCC3)cc2)cc1 | inactive
17 | Cn1ccnc1C#Cc1ccc(C(=O)N2CCC(O)CC2)cc1 | inactive
18 | O=C(c1ccc(C#Cc2ccc(-c3ccccc3)cc2)cc1)N1CCC(O)CC1 | inactive
19 | O=C(c1ccc(C#CC2CC2)cc1)N1CCC(O)CC1 | inactive
20 | COc1ccc(C#Cc2ccc(C(=O)NCc3ccc(C(C)(C)C)cc3)cc2)cc1 | inactive
21 | O=C(c1ccc(C#Cc2ccc(Cl)cc2)cc1)N1CCC(O)CC1 | 51.6
22 | CN(C)CC#Cc1ccc(C(=O)N2CCC(O)CC2)cc1 | inactive
23 | O=C(c1ccc(C#CC2(O)CCCCC2)cc1)N1CCC(O)CC1 | inactive
24 | COc1ccc(C#Cc2ccc(C(=O)N3CCC(OC)CC3)cc2)cc1 | inactive
25 | O=Cc1ccc(C#Cc2ccc(C(=O)N3CCC(O)CC3)cc2)cc1 | 21.8
26 | COc1ccc(C#Cc2ccc(C(=O)N3CCC(C#N)(c4ccccc4)CC3)cc2)cc1 | inactive

Row | Compound | percent of glutamate max response
27 | CCN1CCC[C@H]1CNC(=O)c1ccc(C#Cc2ccc(OC)cc2)cc1 | 5.77
28 | COc1ccc(C#Cc2ccc(C(=O)N3CCCC(O)C3)cc2)cc1 (configuration not stated) | -1.25
29 | O=C(c1ccc(C#CC2CCCC2)cc1)N1CCC(O)CC1 | inactive
30 | COc1ccc(C#Cc2ccc(C(=O)N(CCO)c3ccccc3)cc2)cc1 | inactive
31 | CCc1ccc(C#Cc2ccc(C(=O)N3CCC(O)CC3)cc2)cc1 | 62
32 | O=C(c1ccc(C#CCc2ccsc2)cc1)N1CCC(O)CC1 | 16.1
33 | COc1ccc(C#Cc2ccc(C(=O)N[C@H](C)C(C)C)cc2)cc1 | inactive
34 | O=C(c1ccc(I)cc1)N1CCC(O)CC1 | inactive
35 | COc1ccc(C#Cc2ccc(C(=O)Nc3ccc(F)cn3)cc2)cc1 | 63.9
36 | COc1ccc(C#Cc2ccc(C(=O)N3CCN(C(C)C)CC3)cc2)cc1 | 1.26
37 | COc1ccc(C#Cc2ccc(C(=O)N3CCC(C)(O)CC3)cc2)cc1 | 5.42
38 | COc1ccc(C#Cc2ccc(C(=O)N[C@H](C)C3CC3)cc2)cc1 | 69
39 | COc1ccccc1C#Cc1ccc(C(=O)N2CCC(O)CC2)cc1 | inactive
40 | O=C(c1ccc(C#CCCCCCl)cc1)N1CCC(O)CC1 | 47.8
41 | COc1ccc(C#Cc2ccc(C(=O)N3CC(O)C3)cc2)cc1 | 76.2
42 | O=C(c1ccc(C#Cc2c(C(F)(F)F)cccc2C(F)(F)F)cc1)N1CCC(O)CC1 | 54.9
43 | COc1ccc(C#Cc2cccc(C(=O)N3CCC(O)CC3)c2)cc1 | 13.9
44 | O=C(c1ccc(C#Cc2cccc3ccccc23)cc1)N1CCC(O)CC1 | 32.7
45 | COc1ccc(C#Cc2ccc(C(=O)N3CCC(CO)C3)cc2)cc1 (configuration not stated) | 14.7
46 | O=C(c1ccc(C#CCCCN2C(=O)c3ccccc3C2=O)cc1)N1CCC(O)CC1 | inactive
47 | O=C(c1ccc(C#CCN2C(=O)c3ccccc3C2=O)cc1)N1CCC(O)CC1 | inactive
48 | O=C(c1ccc(C#CCOCC2CO2)cc1)N1CCC(O)CC1 (configuration not stated) | inactive
49 | O=C(c1ccc(C#Cc2ccc(C(F)(F)F)cc2)cc1)N1CCC(O)CC1 | 54.2
50 | COc1ccc(C#Cc2ccc(C(=O)N3CCC(O)(c4ccc(Cl)c(C(F)(F)F)c4)CC3)cc2)cc1 | 117

Row | Compound | percent of glutamate max response
51 | O=C(c1ccc(C#CC2CCCCC2)cc1)N1CCC(O)CC1 | 37
52 | COc1ccc(C#Cc2ccc(C(=O)NC(C)(C)CO)cc2)cc1 | 162
53 | COc1ccc(C#Cc2ccc(C(=O)N3CCC3)cc2)cc1 | 31.5
54 | COc1ccc(C#Cc2ccc(C(=O)N3CCCC3)cc2)cc1 | 35.3
55 | O=C(c1ccc(C#CCOc2ccccc2)cc1)N1CCC(O)CC1 | 37.7
56 | COc1ccc(C#Cc2ccc(C(=O)NC3CCC(C)CC3)cc2)cc1 (configuration not stated) | inactive
57 | CC(C)(C)c1ccc(C#Cc2ccc(C(=O)N3CCC(O)CC3)cc2)cc1 | inactive
58 | Cc1ccc(C#Cc2ccc(C(=O)N3CCC(O)CC3)cc2)cc1 | 33.9
59 | CCC(C)(O)C#Cc1ccc(C(=O)N2CCC(O)CC2)cc1 (configuration not stated) | inactive
60 | O=C(c1ccc(C#CC2(O)CCCC2)cc1)N1CCC(O)CC1 | inactive
61 | CC(C)(C)C#Cc1ccc(C(=O)N2CCC(O)CC2)cc1 | inactive
62 | COc1cccc(C#Cc2ccc(C(=O)N3CCC(O)CC3)cc2)c1 | inactive
63 | CCC1(O)CCN(C(=O)c2ccc(C#Cc3ccc(OC)cc3)cc2)CC1 | 46.4
64 | O=C(c1ccc(C#Cc2ccccc2)cc1)N1CCC(O)CC1 | 11.6
65 | N#CCCCC#Cc1ccc(C(=O)N2CCC(O)CC2)cc1 | inactive
66 | CCOC1CCN(C(=O)c2ccc(C#Cc3ccc(OC)cc3)cc2)CC1 | inactive
67 | COc1ccc(C#Cc2ccc(C(=O)NC(C)(C)C)cc2)cc1 | inactive
68 | O=C(c1ccc(C#CCC2CCCCC2)cc1)N1CCC(O)CC1 | 4.33
69 | COc1ccc(C#Cc2ccc(C(=O)NCCCO)cc2)cc1 | inactive
70 | O=C(c1ccc(C#Cc2ccccn2)cc1)N1CCC(O)CC1 | inactive
71 | CC(O)CC#Cc1ccc(C(=O)N2CCC(O)CC2)cc1 (configuration not stated) | inactive
72 | O=C(c1ccc(C#Cc2ccncc2)cc1)N1CCC(O)CC1 | inactive
73 | CC(C)CCC#Cc1ccc(C(=O)N2CCC(O)CC2)cc1 | 24.7
74 | CCOC(=O)C#Cc1ccc(C(=O)N2CCC(O)CC2)cc1 | inactive

Row | Compound | percent of glutamate max response
75 | COc1ccc(C#Cc2ccc(C(=O)NCCCCO)cc2)cc1 | inactive
76 | COc1ccc(C#Cc2ccc(C(=O)N3CCN(c4ccccc4OC)CC3)cc2)cc1 | inactive
77 | COc1ccc(C#Cc2ccc(C(=O)N3CCC(O)CC3)cc2)cc1 | 7.43
78 | O=C(c1ccc(C#CCc2ccccc2)cc1)N1CCC(O)CC1 | 42.2
79 | COc1ccc(C#Cc2ccc(C(=O)N3CCC[C@H](C(=O)O)C3)cc2)cc1 | 0.55
80 | O=C(c1ccc(C#CCCCCO)cc1)N1CCC(O)CC1 | inactive
81 | COc1ccc(C#Cc2ccc(C(=O)N3CCOCC3)cc2)cc1 | 65.1
82 | COc1ccc(C#Cc2ccccc2C(=O)N2CCC(O)CC2)cc1 | inactive
83 | COc1ccc(C#Cc2ccc(C(=O)N3CCC4CCCCC4C3)cc2)cc1 (configuration not stated) | inactive
84 | CC(C)(C)OC(=O)N1CCC(NC(=O)CN2CCc3cc(C#Cc4ccccc4)ccc3C2=O)CC1 | 33.8
85 | O=C(c1ccc(C#Cc2ccccc2F)cc1)N1CCC(O)CC1 | 22.4
86 | CC(C)(O)C#Cc1ccc(C(=O)N2CCC(O)CC2)cc1 | inactive
87 | COc1ccc(C#Cc2ccc(C(=O)N[C@H](C)C3CCCCC3)cc2)cc1 | inactive
88 | CCCCN(CCO)C(=O)c1ccc(C#Cc2ccc(OC)cc2)cc1 | 8.56
89 | CC(=O)OCC#Cc1ccc(C(=O)N2CCC(O)CC2)cc1 | inactive
90 | CC(O)(C#Cc1ccc(C(=O)N2CCC(O)CC2)cc1)c1cccc(F)c1 (configuration not stated) | inactive
91 | O=C(c1ccc(C#CCN2N=NCc3ccccc32)cc1)N1CCC(O)CC1 | inactive
92 | CCCC1(O)CCN(C(=O)c2ccc(C#Cc3ccc(OC)cc3)cc2)CC1 | inactive
93 | CN(C)c1ccc(C#Cc2ccc(C(=O)N3CCC(O)CC3)cc2)cc1 | inactive
94 | CCN(CC)CC#Cc1ccc(C(=O)N2CCC(O)CC2)cc1 | inactive
95 | O=Cc1ccccc1C#Cc1ccc(C(=O)N2CCC(O)CC2)cc1 | 43.7
96 | COc1ccc(C#Cc2ccc(C(=O)NCCC3=CCCCC3)cc2)cc1 | inactive
97 | COc1ccc(C#Cc2ccc(C(=O)NCC(C)O)cc2)cc1 (configuration not stated) | inactive
